Test results reported in ChEMBL document CHEMBL1130800, “Complexation of okadaic acid: a preliminary study” (1998).

Columns and labels:
Format in all cases: functional
[1] = species on record: Rattus norvegicus; experiment: Emax value in estrogen-primed rat uterus at 20 uM in Ca+2-free K+free solution
How it was run: (§1)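 Strips from oestrogen-primed Wistar rat uterus, 0.5 g resting force, in Sund's PSS variants (Ca²⁺-free; Na⁺- and Ca²⁺-free; K⁺- and Ca²⁺-free) at 32°C. A single 20 μM addition per strip. Maximal isometric contraction expressed as % of the maximal tension evoked by ACh 1 mM in the same strip. Mean ± s.e.m.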

[2] = species on record: Rattus norvegicus; experiment: Decrease in tone in estrogen-primed rat uterus at 20 uM in [Ca2+] free Na+free solution
How it was run: (§2)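 Uterine strips from estradiol benzoate-primed (100 μg Kg⁻¹ ip, 24 h) virgin female Wistar rats, 200-250 g, in Sund's PSS (Ca²⁺-free, Na⁺/Ca²⁺-free, or K⁺/Ca²⁺-free with KCl omitted), 32°C, 95% O₂/5% CO₂, 0.5 g resting force. One 20 μM application per strip. Isometric tension decline measured at 120 min, as % of the agent's maximal tension increase. Mean ± s.e.m.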

[3] = species on record: Rattus norvegicus; experiment: Time to peak tension(min) in estrogen-primed rat uterus at 20 uM in [Ca2+] free K+free solution
How it was run: (§3)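 Isometric recording at 32°C of uterine strips from estrogen-primed (100 μg Kg⁻¹ ip estradiol benzoate, 24 h prior) female Wistar rats, in Ca²⁺-free, Na⁺/Ca²⁺-free or K⁺/Ca²⁺-free Sund's PSS. Each strip received one 20 μM application. Time to peak tension (min) measured from the onset of the tension increase. Mean ± s.e.m.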

[4] = species on record: Rattus norvegicus; experiment: Duration of plateau(min) in estrogen-primed rat uterus at 20 uM in [Ca2+] free Na+free solution
How it was run: (§4)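 Estrus-confirmed, oestrogen-primed rat uterine longitudinal strips in Ca²⁺-free, Na⁺/Ca²⁺-free or K⁺/Ca²⁺-free Sund's PSS at 32°C, gassed 95% O₂/5% CO₂. Strips equilibrated 45 min, then given repeated ACh 1 mM until responses were reproducible. A single 20 μM dose per strip. Contraction plateau duration (min) taken from isometric recordings. Mean ± s.e.m.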

[5] = species on record: Rattus norvegicus; experiment: Duration of plateau(min) in estrogen-primed rat uterus at 20 uM in Ca+2-free solution; how it was run: as §4
[6] = species on record: Rattus norvegicus; experiment: Time to peak tension(min) in estrogen-primed rat uterus at 20 uM in [Ca2+] free Na+free solution; how it was run: as §3
[7] = species on record: Rattus norvegicus; experiment: Time to peak tension(min) in estrogen-primed rat uterus at 20 uM in Ca+2-free solution; how it was run: as §3
[8] = species on record: Rattus norvegicus; experiment: Duration of plateau(min) in estrogen-primed rat uterus at 20 uM in [Ca2+] free K+free solution; how it was run: as §4
[9] = species on record: Rattus norvegicus; experiment: Emax value in estrogen-primed rat uterus at 20 uM in [Ca2+] free Na+free solution; how it was run: as §1
[10] = species on record: Rattus norvegicus; experiment: Emax value in estrogen-primed rat uterus at 20 uM in Ca+2-free solution; how it was run: as §1
[11] = species on record: Rattus norvegicus; experiment: Decrease in tone in estrogen-primed rat uterus at 20 uM in [Ca2+] free K+free solution; how it was run: as §2
[12] = species on record: Rattus norvegicus; experiment: Decrease in tone in estrogen-primed rat uterus at 20 uM in Ca+2-free solution; how it was run: as §2

C=C1[C@@H](O)[C@@H]2O[C@]3(CC[C@H](/C=C/[C@@H](C)[C@@H]4CC(C)=C[C@@]5(O[C@H](C[C@@](C)(O)C(=O)O)CC[C@H]5O)O4)O3)CC[C@H]2O[C@@H]1[C@@H](O)C[C@H](C)[C@H]1O[C@@]2(CCCCO2)CC[C@H]1C [OKADAIC ACID]
Emax [1]: 6.2 | Decrease in tone [2]: 94.8 | Time to peak tension [3]: 28.5 min | Duration of plateau [4]: 3.8 min | Duration of plateau [5]: 2.1 min | Time to peak tension [6]: 25.1 min | Time to peak tension [7]: 27.2 min | Duration of plateau [8]: 12.8 min | Emax [9]: 150.8 | Emax [10]: 107.9 | Decrease in tone [11]: 58.1 | Decrease in tone [12]: 85.7

C=C1[C@@H](O)[C@@H]2O[C@@]3(CCC2O[C@@H]1[C@@H](O)C[C@H](C)C1O[C@@]2(CCCCO2)CC[C@H]1C)CC[C@H](/C=C/[C@@H](C)[C@@H]1CC(C)=C[C@@]2(O[C@H](C[C@@](C)(O)C(=O)O)CC[C@H]2O)O1)O3 (some centres undefined)
Emax [1]: 135.2 | Decrease in tone [2]: 93.3 | Time to peak tension [3]: 20.7 min | Duration of plateau [4]: 4.2 min | Duration of plateau [5]: 3.7 min | Time to peak tension [6]: 30.3 min | Time to peak tension [7]: 23 min | Duration of plateau [8]: 2.9 min | Emax [9]: 186.5 | Emax [10]: 101.7 | Decrease in tone [11]: 98 | Decrease in tone [12]: 92.8
